Measurements: ChEMBL document CHEMBL1148725, “2,2,2-Trichloro-N-({2-[2-(dimethylamino)ethyl]-1,3-dioxo-2,3-dihydro-1H-benzo[de]isoquinolin- 5-yl}carbamoyl)acetamide (UNBS3157), a novel nonhematotoxic naphthalimide derivative with potent antitumor activity” (J Med Chem, 2007)
Activity calls are given as the source filed them. The calls are words filed in the database; no cut-off is given here.

Assays:
Mus musculus [1] = test: Hematotoxicity in B6D2F1 mouse assessed as platelet count at 120 mg/kg, po; type: organism-based; design: dose 120 mg/kg, route oral; settings: in vivo
HCT-15 = test: Antiproliferative activity against HCT15 cells after 72 hrs by MTT assay; type: functional, cell-based, Homo sapiens; settings: Homo sapiens, HCT-15, 72 h
How it was run: (§1)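 Cells cultured with each compound for three days; growth then read by the MTT colorimetric assay and reported as IC50 (µM).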

MCF7 [2] = test: Antiproliferative activity against MCF7 cells after 72 hrs by MTT assay; type: functional, cell-based, Homo sapiens; settings: Homo sapiens, MCF7, 72 h; how it was run: as §1
L1210 [3] = test: Antitumor activity in L1210 cells xenografted B6D2F1 mouse at 10 mg/kg, ip relative to control; type: functional; settings: route intraperitoneal
How it was run: (§2)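 Mice grafted with L1210 leukaemia cells on day 0, then dosed i.p. four times weekly on days 1-4 and 8-11. Five mice per group. Outcome is %T/C, the median survival of treated over control. Kruskal-Wallis test followed by Dunn comparisons against control.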

L1210 [4] = test: Antitumor activity in L1210 cells xenografted B6D2F1 mouse at 20 mg/kg, ip relative to control; type: functional; settings: route intraperitoneal; how it was run: as §2
L1210 [5] = test: Antitumor activity in L1210 cells xenografted B6D2F1 mouse at 120 mg/kg, ip relative to control; type: functional; settings: route intraperitoneal; how it was run: as §2
Mus musculus [6] = test: Hematotoxicity in B6D2F1 mouse assessed as platelet count at 10 mg/kg, iv; type: organism-based; design: dose 10 mg/kg, route intravenous; settings: in vivo
Mus musculus [7] = test: Hematotoxicity in B6D2F1 mouse assessed as WBC count at 10 mg/kg, iv; type: organism-based; design: dose 10 mg/kg, route intravenous; settings: in vivo
Mus musculus [8] = test: Hematotoxicity in B6D2F1 mouse assessed as RBC count at 40 mg/kg, iv; type: organism-based; design: dose 40 mg/kg, route intravenous; settings: in vivo
Mus musculus [9] = test: Hematotoxicity in B6D2F1 mouse assessed as WBC count at 40 mg/kg, iv; type: organism-based; design: dose 40 mg/kg, route intravenous; settings: in vivo
Mus musculus [10] = test: Hematotoxicity in B6D2F1 mouse assessed as RBC count at 160 mg/kg, po; type: organism-based; design: dose 160 mg/kg, route oral; settings: in vivo
Mus musculus [11] = test: Hematotoxicity in B6D2F1 mouse assessed as WBC count at 120 mg/kg, po; type: organism-based; design: dose 120 mg/kg, route oral; settings: in vivo
Mus musculus [12] = test: Hematotoxicity in B6D2F1 mouse assessed as WBC count at 160 mg/kg, po; type: organism-based; design: dose 160 mg/kg, route oral; settings: in vivo
A549 = test: Antitumor activity against human A549 cells xenografted in mouse at 10 mg/kg, iv; type: functional, organism-based; design: dose 10 mg/kg
How it was run: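 Human A549 NSCLC cells grafted orthotopically into the lungs of immunocompromised mice. Compound given i.v. at 10 mg/kg. Survival gain assessed by survival curve analysis.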

DU-145 [13] = test: Induction of apoptosis in human DU145 cells at 10 uM after 72 hrs; type: functional
How it was run: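 Prostate cancer cells exposed for 72 h to 0, 1 or 10 µM. Apoptosis quantified by flow cytometry after Annexin V-FITC staining.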

MCF7 [14] = test: Induction of apoptosis in human MCF7 cells assessed as p53 activation; type: functional, cell-based
How it was run: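 MCF-7 cells treated and p53 activation assessed by immunoblotting, with tubulin as loading control. Adriamycin (2.5 µM, 24 h) served as positive control.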

DU-145 [15] = test: Induction of apoptosis in human DU145 cells assessed as procaspase-8 activation; type: functional, cell-based
DU-145 [16] = test: Induction of apoptosis in human DU145 cells assessed as procaspase-9 activation; type: functional, cell-based
How it was run: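 PC-3 and DU-145 cells treated over 72 h at 1 and 10 µM, compared with untreated cells. p53, PARP cleavage and procaspase-3/-9 activation assessed by immunoblotting.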

PC-3 = test: Induction of autophagy in human PC3 cells by acridine orange staining at 10 uM after 72 hrs; type: functional
DU-145 [17] = test: Induction of autophagy in human DU145 cells by acridine orange staining at 10 uM after 72 hrs; type: functional
DU-145 [18] = test: Cell cycle arrest in DU145 cells assessed as accumulation at G2 phase at 10 uM after 72 hrs; type: functional, cell-based; settings: Homo sapiens
How it was run: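 PC-3 or DU-145 cells treated for 72 h with 0, 1 or 10 µM. Cell-cycle distribution (G0/G1, S, G2/M) determined by propidium iodide staining.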

DU-145 [19] = test: Induction of senescence in human DU145 cells; type: functional, cell-based
How it was run: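 SA-β-galactosidase staining of PC-3 and DU-145 prostate cancer cells after 72 h at 10 µM; adriamycin 20 nM as positive control; expressed as percentage of positively stained cells.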

Mus musculus [20] = test: Hematotoxicity in ip dosed B6D2F1 mouse assessed as decrease in WBC count; type: organism-based; settings: in vivo
How it was run: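 Healthy female B6D2F1 mice, 10 per group, were dosed i.p. three times a week for five consecutive weeks (15 doses). Each compound was given at two dose levels chosen relative to its MTD, in DMSO/saline 5:95 v/v. Mice were sacrificed 3 days after the last dose, and platelet, RBC and WBC counts were taken by Coulter counter. Data are mean ± SEM.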

[21] = Antitumor activity against mouse MXT-HI cells xenografted in B6D2F1 mouse at 160 mg/kg, ip relative to control; type: functional; settings: route intraperitoneal
How it was run: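 MXT-HI mammary adenocarcinoma grafted s.c. onto female B6D2F1 mice. Dosing i.p., five injections weekly for three weeks from day 14 post-graft. Nine mice per group. Tumour surface area measured, and survival expressed as %T/C, the ratio of treated to control median survival time.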

MDA-MB-231 = test: Antitumor activity against human MDA-MB-231 cells xenografted in immunocompromised mouse at 10 mg/kg, iv

Which results are given for CN(C)CCN1C(=O)c2cccc3cc(NC(=O)NC(=O)C(Cl)(Cl)Cl)cc(c23)C1=O?
Activity (Mus musculus [1]): 977 10^3 /uL; IC50 (HCT-15): 900 nM; IC50 (MCF7 [2]): 1800 nM; Activity (L1210 [3]): 197%; Activity (L1210 [4]): 205%; Activity (L1210 [5]): 281%; Activity (Mus musculus [6]): 402 10^3 /uL; Activity (Mus musculus [7]): 3.92 10^3 /uL; Activity (Mus musculus [8]): 9.1 10^6 /uL; Activity (Mus musculus [9]): 2.97 10^3 /uL; Activity (Mus musculus [10]): 10.13 10^6 /uL; Activity (Mus musculus [11]): 2.85 10^3 /uL; Activity (Mus musculus [12]): 2.82 10^3 /uL; Activity (A549): Active; Activity (DU-145 [13]): 15%; Activity (MCF7 [14]): inactive; Activity (DU-145 [15]): inactive; Activity (DU-145 [16]): inactive; Activity (PC-3): 35%; Activity (DU-145 [17]): 10%; Activity (DU-145 [18]): inactive; Activity (DU-145 [19]): Active; Activity (Mus musculus [20]): Non-toxic; Activity [21]: 183%; Activity (MDA-MB-231): Active
